Data set [1] deals with Histone deacetylase. The data set is described as follows: Inhibition of HDAC in HEK293T cells by whole cell assay. Type of data set: cell-based, Homo sapiens. To be noted: hek-293t. Put shortly:
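Cultured 293T cells exposed to inhibitors for 16 h, then given the membrane-permeable substrate Boc-Ac-Lys-AMC for 90 min at 37 °C. Quenched with trypsin (1 mg/mL final) and TSA, then lysed in 1% NP-40. Fluorescence read at Ex 360/Em 470 nm; IC50 reported. Values are means of at least two experiments.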

For another data set, the target named is Histone deacetylase 1 (Homo sapiens, UniProt Q13547). The data set is described as follows: Inhibition of human recombinant FLAG-tagged HDAC1 expressed in baculovirus. Put shortly:
(§1)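 Enzyme preincubated with inhibitor 10 min at ambient temperature in 25 mM Hepes pH 8.0, 137 mM NaCl, 1 mM MgCl₂, 2.7 mM KCl. Coumarin-labeled acetyl-lysine substrate then added, incubated at 37 °C. Quenched with trypsin (1 mg/mL final) and TSA (1 μM final). Fluorescence read; IC50 from dose–response curves. Values are means of at least two experiments.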

The target in data set [2] is T1, Protein deacetylase HDAC6 (Homo sapiens, UniProt Q9UBN7).
T1 sequence (Q9UBN7 whole entry): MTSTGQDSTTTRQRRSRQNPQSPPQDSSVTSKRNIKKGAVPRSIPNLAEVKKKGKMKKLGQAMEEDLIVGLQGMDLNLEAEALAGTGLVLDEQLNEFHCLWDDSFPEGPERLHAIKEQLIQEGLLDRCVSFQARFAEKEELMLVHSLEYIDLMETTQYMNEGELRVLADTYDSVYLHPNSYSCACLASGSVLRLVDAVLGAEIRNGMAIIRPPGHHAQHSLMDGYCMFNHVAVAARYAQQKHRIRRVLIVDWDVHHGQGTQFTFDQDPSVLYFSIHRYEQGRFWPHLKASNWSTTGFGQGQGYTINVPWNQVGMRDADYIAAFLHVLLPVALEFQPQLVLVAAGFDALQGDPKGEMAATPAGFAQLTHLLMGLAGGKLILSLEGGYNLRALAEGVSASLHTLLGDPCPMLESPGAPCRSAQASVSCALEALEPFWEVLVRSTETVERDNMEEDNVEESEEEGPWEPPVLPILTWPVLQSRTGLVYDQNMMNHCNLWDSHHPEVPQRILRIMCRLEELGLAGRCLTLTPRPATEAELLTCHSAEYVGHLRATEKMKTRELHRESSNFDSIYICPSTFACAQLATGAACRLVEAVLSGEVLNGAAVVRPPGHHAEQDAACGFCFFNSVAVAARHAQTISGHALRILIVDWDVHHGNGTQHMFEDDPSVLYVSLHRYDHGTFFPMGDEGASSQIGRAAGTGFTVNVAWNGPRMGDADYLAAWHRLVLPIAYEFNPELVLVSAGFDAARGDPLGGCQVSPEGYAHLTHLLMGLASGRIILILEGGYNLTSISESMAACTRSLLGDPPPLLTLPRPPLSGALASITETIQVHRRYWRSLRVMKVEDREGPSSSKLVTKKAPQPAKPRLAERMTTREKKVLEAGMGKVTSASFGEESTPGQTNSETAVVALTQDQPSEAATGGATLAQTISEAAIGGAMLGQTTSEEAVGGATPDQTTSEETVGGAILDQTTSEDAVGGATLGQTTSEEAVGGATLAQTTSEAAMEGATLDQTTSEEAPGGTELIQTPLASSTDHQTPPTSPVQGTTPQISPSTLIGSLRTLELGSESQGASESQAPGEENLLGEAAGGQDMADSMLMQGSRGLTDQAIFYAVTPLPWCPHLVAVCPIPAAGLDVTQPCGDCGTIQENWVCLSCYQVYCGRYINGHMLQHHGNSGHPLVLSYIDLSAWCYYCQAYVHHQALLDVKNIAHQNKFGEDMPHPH
The data set is described as follows: Inhibition of human recombinant His-tagged HDAC6 expressed in baculovirus. In short, it runs like this: as §1

The target of data set [3] is Histone deacetylase. The data set is described as follows: Inhibition of HDAC in T24 cells assessed as histone H3 acetylation. The settings on record: Homo sapiens.
Data set [4] is described as follows: Volume of distribution at steady state in rat. Type of data set: ADME, organism-based. The settings on record: in vivo, read-out: Vdss.
Data set [5] can be described thus: Metabolic stability in rat plasma assessed as compound remaining after 1 hr. To be noted: read-out: Activity. It is filed as ADME, cell-free. Put shortly:
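Compound kept in rat plasma at 37 °C for 1 h; percentage of intact compound remaining was measured.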

In data set [6] the target is Histone deacetylase. The data set is described as follows: Inhibition of HDAC in T24 cells assessed as alpha-tubulin acetylation. The settings on record: Homo sapiens.
A short description of data set [7]: Oral bioavailability in rat. It is filed as ADME, organism-based. To be noted: in vivo.
The nature of data set [8]: Clearance in iv dosed rat. Type of data set: ADME, organism-based. To be noted: in vivo.
Data set [9] in a line: Half life in rat. Type of data set: ADME, organism-based. The settings on record: in vivo.
Another data set is filed under the species Homo sapiens. Briefly: Selectivity for ratio of IC50 for human recombinant HDAC1 to IC50 for human recombinant HDAC6. In short, it runs like this:
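HDAC1 and HDAC6 were each preincubated with compound for 10 min at ambient temperature in 25 mM Hepes pH 8.0, 137 mM NaCl, 1 mM MgCl2, 2.7 mM KCl. A coumarin-labeled acetyl-lysine substrate was then added at 37 °C. Reactions were quenched with trypsin (1 mg/mL final) plus TSA, and fluorescence was read. IC50s came from dose-response curves, as means of at least two experiments. The ratio is HDAC1 IC50 over HDAC6 IC50.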

Bounds are passed on as bounds.

Histone deacetylase 1, sequence (Q13547 whole entry): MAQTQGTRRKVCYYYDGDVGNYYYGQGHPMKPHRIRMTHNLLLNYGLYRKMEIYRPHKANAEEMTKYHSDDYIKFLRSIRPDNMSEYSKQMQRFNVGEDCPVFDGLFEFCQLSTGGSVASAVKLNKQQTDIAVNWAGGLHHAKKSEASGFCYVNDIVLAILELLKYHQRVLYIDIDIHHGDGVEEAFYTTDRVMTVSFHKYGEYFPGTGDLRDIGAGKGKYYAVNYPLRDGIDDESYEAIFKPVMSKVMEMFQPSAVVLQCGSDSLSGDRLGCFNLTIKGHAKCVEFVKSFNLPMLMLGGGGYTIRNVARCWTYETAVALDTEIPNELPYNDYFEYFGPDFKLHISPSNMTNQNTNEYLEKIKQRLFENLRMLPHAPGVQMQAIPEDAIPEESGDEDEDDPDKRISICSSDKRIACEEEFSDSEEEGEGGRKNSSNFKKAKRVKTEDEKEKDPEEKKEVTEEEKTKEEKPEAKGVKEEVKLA

For `NS(=O)(=O)NCCCC[C@H](NC(=O)OCc1ccccc1)C(=O)Nc1nccs1`, the IC50 against Histone deacetylase [1] was above 50000 nM; on Histone deacetylase 1 it was above 10000 nM; in [2] it was 4100 nM.
On to `NS(=O)(=O)NCCCC[C@H](NC(=O)OCc1ccccc1)c1c[nH]c(-c2ccccc2)n1`, for which the half-inhibitory concentration (IC50) was found to be 2200 nM against Histone deacetylase [1], 290 nM on Histone deacetylase 1 and 410 nM in data set [2].
For `N[C@@H](CCCCNS(N)(=O)=O)C(=O)Nc1nc(-c2ccccc2)cs1` the same measures were above 50000 nM, above 10000 nM and 1100 nM.
For `NS(=O)(=O)NCCCC[C@H](NC(=O)NCc1ccc(F)cc1)C(=O)Nc1nc(-c2ccccc2)cs1` the same measures were 29000 nM, 350 nM and 370 nM.
With `NS(=O)(=O)NCCCC[C@H](NC(=O)OCc1ccccc1)C(=O)Nc1nc(-c2ccc(Cl)cc2)cs1`, the half-maximal inhibitory concentration (IC50) against Histone deacetylase [1] worked out at 4900 nM; on Histone deacetylase 1 it was 150 nM; in [2] it was 250 nM.
For `CCOC(=O)c1csc(NC(=O)[C@H](CCCCNS(N)(=O)=O)NC(=O)OCc2ccccc2)n1` the same measures were above 50000 nM, above 10000 nM and 580 nM.
For `CCOC(=O)N[C@@H](CCCCNS(N)(=O)=O)C(=O)Nc1nc(-c2ccccc2)cs1` the same measures were 17000 nM, 2500 nM and 200 nM.
Regarding `CC(C)c1ccc(-c2csc(NC(=O)[C@H](CCCCNS(N)(=O)=O)NC(=O)OCc3ccccc3)n2)cc1`, the IC50 against Histone deacetylase [1] is 3200 nM; on Histone deacetylase 1, 520 nM; in [2] it was 1400 nM.
As for `NS(=O)(=O)NCCCC[C@H](NC(=O)OCc1ccccc1)c1nc(-c2ccc(F)cc2)no1`, the figures for the IC50 (against Histone deacetylase [1]; at Histone deacetylase 1; in [2]) were above 50000 nM, above 10000 nM and 1700 nM, respectively.
As for `NS(=O)(=O)NCCCC[C@H](NC(=O)OCc1ccc(Cl)cc1)C(=O)Nc1nc(-c2ccccc2)cs1`, the values for the 50% inhibitory concentration (IC50) (against Histone deacetylase [1]; on Histone deacetylase 1; in [2]) were 6800 nM, 570 nM and 530 nM, respectively.
Regarding `NS(=O)(=O)NCCCC[C@H](NC(=O)OCc1ccccc1)c1nnc(-c2ccccc2)o1`, the IC50 was determined as 9900 nM against Histone deacetylase [1], 3200 nM on Histone deacetylase 1 and 1800 nM in data set [2].
On to `Cn1nc([C@H](CCCCNS(N)(=O)=O)NC(=O)OCc2ccccc2)nc1-c1ccccc1`, for which the half-maximal inhibitory concentration (IC50) was above 50000 nM on Histone deacetylase [1], 4300 nM on Histone deacetylase 1 and 2000 nM in data set [2].
For `NS(=O)(=O)NCCCC[C@H](NC(=O)OCc1cccc(Cl)c1)C(=O)Nc1nc(-c2ccccc2)cs1` the same measures were 3600 nM, 350 nM and 280 nM.
As for `NS(=O)(=O)NCCCC[C@H](NC(=O)Nc1ccccc1)C(=O)Nc1nc(-c2ccccc2)cs1`, the 50% inhibitory concentration (IC50) is above 50000 nM against Histone deacetylase [1], 2300 nM at Histone deacetylase 1 and 560 nM in data set [2].
For `NS(=O)(=O)NCCCC[C@H](NC(=O)OCc1ccccc1)c1nc2ccccc2[nH]1` the same measures were 9500 nM, 2900 nM and 100 nM.
For `NS(=O)(=O)NCCCC[C@H](NC(=O)OCc1ccccc1)C(=O)Nc1nc(-c2ccccc2)cs1`, the EC50 at Histone deacetylase [3] came to 700 nM; at Histone deacetylase [6], 600 nM. The Vd in data set [4] was determined as 0.02 L/kg. This compound displayed a half-inhibitory concentration (IC50) against Histone deacetylase [1] of 2300 nM. The remaining at 1 h in data set [5] came to 3%. This compound returned a bioavailability in [7] of 4.9%. In addition, the clearance in data set [8] is 41.7 mL/min/kg. The half-life in data set [9] is 1.5 min.
As for `CC(C)(C)c1csc(NC(=O)[C@H](CCCCNS(N)(=O)=O)NC(=O)OCc2ccccc2)n1`, the IC50 against Histone deacetylase [1] was 9100 nM; at Histone deacetylase 1, 3600 nM; in data set [2], 840 nM.
For the compound `NS(=O)(=O)NCCCC[C@H](NC(=O)OCc1ccccc1)c1n[nH]c(-c2ccccc2)n1`, the half-inhibitory concentration (IC50) against Histone deacetylase [1] amounted to 6400 nM; on Histone deacetylase 1, 2400 nM; in data set [2], 320 nM.
For the compound `NS(=O)(=O)NCCCC[C@H](NC(=O)OCc1ccccc1)c1csc(-c2ccccc2)n1`, in the data set filed under Homo sapiens, the Ratio IC50 is 2. Moreover, the concentration for half-maximal inhibition (IC50) at Histone deacetylase [1] stood at 5800 nM; at Histone deacetylase 1 it was 790 nM; in [2] it was 400 nM.
Turning to `NS(=O)(=O)NCCCC[C@H](NC(=O)OCc1ccccc1)c1nc(-c2ccccc2)cs1`, the IC50 worked out at 12000 nM against Histone deacetylase [1], 4900 nM on Histone deacetylase 1 and 1200 nM in [2].
For the compound `COc1ccc(-c2nc([C@H](CCCCNS(N)(=O)=O)NC(=O)OCc3ccccc3)cs2)cc1`, the IC50 at Histone deacetylase 1 was found to be 500 nM; in [2], 480 nM.
`NS(=O)(=O)NCCCC[C@H](NS(=O)(=O)Cc1ccccc1)C(=O)Nc1nc(-c2ccccc2)cs1`: the IC50 at Histone deacetylase [1] came out at 38000 nM; at Histone deacetylase 1, 1400 nM; in [2], 520 nM.
In the case of `NS(=O)(=O)NCCCC[C@H](NC(=O)OCc1ccccc1)C(=O)Nc1nc2ccccc2s1`, the IC50 worked out at 19000 nM on Histone deacetylase [1], 4500 nM at Histone deacetylase 1 and 190 nM in [2].
The corresponding values for `COc1ccc2[nH]c(C)c(CC(=O)N[C@@H](CCCCNS(N)(=O)=O)C(=O)Nc3nc(-c4ccccc4)cs3)c2c1` are 590 nM, 64 nM and 1200 nM.
Consider `NS(=O)(=O)NCCCC[C@H](NC(=O)OCc1ccccc1)C(=O)Nc1nc(-c2ccccc2)c(-c2ccccc2)s1`, for which the concentration for half-maximal inhibition (IC50) against Histone deacetylase [1] was determined as 7200 nM; on Histone deacetylase 1 it was 850 nM; in [2], 450 nM.
For `NS(=O)(=O)NCCCC[C@H](NC(=O)Cc1ccccc1)C(=O)Nc1nc(-c2ccccc2)cs1` the same measures were 6100 nM, 700 nM and 150 nM.
The corresponding values for `COc1ccc(-c2csc(NC(=O)[C@H](CCCCNS(N)(=O)=O)NC(=O)OCc3ccccc3)n2)cc1` are 530 nM, 120 nM and 200 nM.
For `NS(=O)(=O)NCCCC[C@H](NC(=O)OCc1cccnc1)C(=O)Nc1nc(-c2ccccc2)cs1` the same measures were 18000 nM, 1500 nM and 600 nM.
In the case of `COc1cccc(-c2csc(NC(=O)[C@H](CCCCNS(N)(=O)=O)NC(=O)OCc3ccccc3)n2)c1`, the values for the IC50 (on Histone deacetylase [1]; on Histone deacetylase 1; in data set [2]) were 3200 nM, 460 nM and 420 nM, respectively.
As to `CN(C)CCOc1ccc(-c2nc([C@H](CCCCNS(N)(=O)=O)NC(=O)OCc3ccccc3)cs2)cc1`, the Vd in [4] was 0.78 L/kg. The IC50 came out at 180 nM on Histone deacetylase [1], 390 nM at Histone deacetylase 1 and 890 nM in data set [2]. In data set [7], this compound had a bioavailability of 0.5%. Besides, the clearance in [8] was 38.3 mL/min/kg. The half-life in data set [9] is 96 min.

For the origin of these results see ChEMBL document CHEMBL1153367, “Synthesis and evaluation of lysine derived sulfamides as histone deacetylase inhibitors” (Bioorg Med Chem Lett, 2009).
